Source: the array DNA melting data of Ke et al. (doi:10.1101/2024.01.08.574731)

Key:
[1] = folding enthalpy; higher = less favourable; fluorescence melt of hairpins on a sequencing array, two-state fit; conditions: sodium 0.088 M
Procedure, shortened: (§1)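 To match UV melts, fitted temperatures were raised by 9.35 °C. These fits were bootstrapped two-state models that gave melting temperature and folding enthalpy, combined by inverse variance over four replicates. The input was normalised Cy3 fluorescence of library hairpins with annealed Cy3 and quencher oligos on a sequenced MiSeq flow cell, imaged in 50 mM Na-HEPES pH 8.0, 25 mM NaCl in 2.5 °C steps up to 60 °C.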

[2] = melting temperature; fluorescence melt of hairpins on a sequencing array, two-state fit, raised by 9.35 °C to match UV melts; conditions: sodium 0.088 M
Procedure, shortened: as §1

Row | Sequence | folding enthalpy [1] [kcal/mol] | Tm [2] [°C]
1 | GATCGACGAAAGTCATC (((.(((....)))))) | -12.7 | 33.1
2 | GATCGACGACTCGATC ((((((....)))))) | -36.3 | 48.7
3 | GATCGACGCGTCGATC ((((((....)))))) | -52.3 | 68.2
4 | GATCGACGCTTCGATC ((((((....)))))) | -40.6 | 53.3
5 | GATCGACGGATCGATC ((((((....)))))) | -29 | 51.1
6 | GATCGACGGTCGATC ((((((...)))))) | -43.7 | 51.2
7 | GATCGACGTATCGATC ((((((....)))))) | -56.4 | 51.2
8 | GATCGACTAGTCGATC ((((((....)))))) | -45.6 | 63.7
9 | GATCGACTATTCGATC ((((((....)))))) | -38.4 | 50.5
10 | GATCGACTTATCGATC ((((((....)))))) | -44.6 | 51
11 | GATCGACTTGTCGATC ((((((....)))))) | -43.2 | 68.3
12 | GATCGAGACATCGATC ((((((....)))))) | -38.9 | 58.8
13 | GATCGAGACCTCGATC ((((((....)))))) | -44.3 | 56.7
14 | GATCGAGACGTCGATC ((((((....)))))) | -37.3 | 57.2
15 | GATCGAGAGTCGATC ((((((...)))))) | -29.7 | 49.4
16 | GATCGAGATCTCGATC ((((((....)))))) | -50.6 | 55.7
17 | GATCGAGCAATCGATC ((((((....)))))) | -39.7 | 57.7
18 | GATCGAGCTATCGATC ((((((....)))))) | -43.4 | 58.4
19 | GATCGAGGAAACTCGATC (((((((....))))))) | -44.5 | 62.7
20 | GATCGAGGAAACTCGGTC ((.((((....)))).)) | -30.4 | 50.5
21 | GATCGAGGAATCGATC ((((((....)))))) | -33.2 | 55.9
22 | GATCGAGGGGTCGATC ((((((....)))))) | -4.35 | 45.6
23 | GATCGAGGGTCGATC ((((((...)))))) | -32.3 | 51
24 | GATCGAGTACTCGATC ((((((....)))))) | -43.4 | 58.8

Row | Sequence | folding enthalpy [1] [kcal/mol] | Tm [2] [°C]
25 | GATCGAGTATTCGATC ((((((....)))))) | -40 | 59.2
26 | GATCGAGTCTCGATC ((((((...)))))) | -39.2 | 53.2
27 | GATCGAGTGGTCGATC ((((((....)))))) | -8.38 | 53.9
28 | GATCGAGTTCTCGATC ((((((....)))))) | -39.6 | 55.9
29 | GATCGAGTTTTCGATC ((((((....)))))) | -41.8 | 54.2
30 | GATCGATAAGTCGATC ((((((....)))))) | -44 | 52.5
31 | GATCGATATGTCGATC ((((((....)))))) | -41.9 | 55
32 | GATCGATATTTCGATC ((((((....)))))) | -44.3 | 53.1
33 | GATCGATCGTCGATC ((((((...)))))) | -28.7 | 51.7
34 | GATCGATCGTTCGATC ((((((....)))))) | -36 | 53.5
35 | GATCGATGTTCGATC ((((((...)))))) | -29.4 | 51
36 | GATCGATTATCGATC ((((((...)))))) | -38.5 | 52.7
37 | GATCGATTGCTCGATC ((((((....)))))) | -31.9 | 51.2
38 | GATCGATTGTCGATC ((((((...)))))) | -35.5 | 51.3
39 | GATCGATTTATCGATC ((((((....)))))) | -44.8 | 59.7
40 | GATCGCAACTGCGATC ((((((....)))))) | -33.8 | 69.2
41 | GATCGCAAGAGCGATC ((((((....)))))) | -34 | 67.8
42 | GATCGCACCGGCGATC ((((((....)))))) | -33.7 | 68.3
43 | GATCGCACTTGCGATC ((((((....)))))) | -32.3 | 69.1
44 | GATCGCAGTCGCGATC ((((((....)))))) | -34.5 | 68.5
45 | GATCGCAGTTGCGATC ((((((....)))))) | -41.1 | 68.6
46 | GATCGCATTGGCGATC ((((((....)))))) | -33.2 | 68.8
47 | GATCGCCAGGCGATC ((((((...)))))) | -35.1 | 67.1
48 | GATCGCCAGTGCGATC ((((((....)))))) | -34.9 | 64.4

Row | Sequence | folding enthalpy [1] [kcal/mol] | Tm [2] [°C]
49 | GATCGCCATCGCGATC ((((((....)))))) | -31.5 | 65
50 | GATCGCCCATGCGATC ((((((....)))))) | -36.2 | 67.6
51 | GATCGCCCCCGCGATC ((((((....)))))) | -37.6 | 66.8
52 | GATCGCCCCTGCGATC ((((((....)))))) | -33.6 | 67.2
53 | GATCGCCCGGCGATC ((((((...)))))) | -40.9 | 68.5
54 | GATCGCCCTGCGATC ((((((...)))))) | -32 | 67.8
55 | GATCGCCGAAAGGCAATC (((.(((....))).))) | -17.1 | 44.8
56 | GATCGCCGAAAGGCCATC (((.(((....))).))) | -14.5 | 38.6
57 | GATCGCCGCCGCGATC ((((((....)))))) | -36 | 66.6
58 | GATCGCCGTTGCGATC ((((((....)))))) | -53.2 | 66.2
59 | GATCGCCTCGCGATC ((((((...)))))) | -30.2 | 68.7
60 | GATCGCCTGGCGATC ((((((...)))))) | -35.7 | 67.9
61 | GATCGCCTTTGCGATC ((((((....)))))) | -38.6 | 67.8
62 | GATCGCGAAAGCGAATC ((((((....))).))) | -14 | 52.5
63 | GATCGCGAAAGCGAGATC ((((((....)))..))) | -13.8 | 60.6
64 | GATCGCGAAAGCGGCATC ((((((....)))..))) | -7.52 | 32.1
65 | GATCGCGAAAGCGTAATC ((((((....)))..))) | -8.8 | 29.2
66 | GATCGCGAAAGCGTCATC ((((((....)))..))) | -7.57 | 33.8
67 | GATCGCGATTGCGATC ((((((....)))))) | -34.2 | 68.7
68 | GATCGCGGAAACGCAATC (((.(((....))).))) | -22.6 | 41.3
69 | GATCGCGGAAACGCGGTC ((.((((....)))).)) | -22.8 | 62.8
70 | GATCGCGTGGCGATC ((((((...)))))) | -32.6 | 69
71 | GATCGCGTGTGCGATC ((((((....)))))) | -29.3 | 68.5
72 | GATCGCTAAAGCGATC ((((((....)))))) | -27.7 | 67.1

Row | Sequence | folding enthalpy [1] [kcal/mol] | Tm [2] [°C]
73 | GATCGCTACTGCGATC ((((((....)))))) | -34.5 | 68.5
74 | GATCGCTAGAGCGATC ((((((....)))))) | -34.2 | 67.6
75 | GATCGCTAGGCGATC ((((((...)))))) | -36.8 | 68.4
76 | GATCGCTCAGGCGATC ((((((....)))))) | -36.1 | 67.9
77 | GATCGCTCGGGCGATC ((((((....)))))) | -38.6 | 69.2
78 | GATCGCTCGTGCGATC ((((((....)))))) | -41.6 | 67.2
79 | GATCGCTGAGGCGATC ((((((....)))))) | -38.1 | 68.5
80 | GATCGCTTACGCGATC ((((((....)))))) | -31.8 | 68.6
81 | GATCGCTTATGCGATC ((((((....)))))) | -33.8 | 68.1
82 | GATCGCTTCCGCGATC ((((((....)))))) | -36 | 67.2
83 | GATCGCTTGGGCGATC ((((((....)))))) | -27.7 | 69.1
84 | GATCGGAAACGATC (((((....))))) | -28.7 | 55.1
85 | GATCGGAAATCCGATC ((((((....)))))) | -44.8 | 54.5
86 | GATCGGAAGGCCGATC ((((((....)))))) | -35.7 | 53.9
87 | GATCGGAATCCCGATC ((((((....)))))) | -36.3 | 53.9
88 | GATCGGACAGCCGATC ((((((....)))))) | -36.9 | 52.4
89 | GATCGGACCACCGATC ((((((....)))))) | -37.2 | 56.9
90 | GATCGGACCCCCGATC ((((((....)))))) | -32.9 | 54.7
91 | GATCGGACCGCCGATC ((((((....)))))) | -39.9 | 54.6
92 | GATCGGACGGCCGATC ((((((....)))))) | -45.5 | 59.3
93 | GATCGGAGACCGATC ((((((...)))))) | -30.9 | 56.7
94 | GATCGGAGGGCCGATC ((((((....)))))) | -37.3 | 55.1
95 | GATCGGAGTCCCGATC ((((((....)))))) | -33.8 | 55.3
